What all share (type): cell-based
Assay [1] concerns the target T1, RNA polymerase II (Mus musculus) (UniProt P08775+Q8CFI7+P97760+A0A3Q4L2S8+Q80UW8+P61219+P62488+Q923G2+P60898+O08740+Q63871+P62876). Nature of the assay: Inhibition of RNA polymerase II in mouse B16-F1 migrating cells assessed as fold change in Rps15-RNA stability at 0.1 mM measured by […] analysis relative to control cells.
For assay [2], the target named is T1, RNA polymerase II (Mus musculus). Description: Inhibition of RNA polymerase II in mouse B16-F1 migrating cells assessed as fold change in Psip1-RNA stability at 0.1 mM measured by […] analysis relative to control cells.
For assay [3] the target is unchanged. Description: Inhibition of RNA polymerase II in mouse B16-F1 migrating cells assessed as fold change in BC004004-RNA stability at 0.1 mM measured by […] analysis relative to control cells.
Assay [4] has the same target. Description: Inhibition of RNA polymerase II in mouse B16-F1 migrating cells assessed as fold change in Mex3c-RNA stability at 0.1 mM measured by ChIP-seq analysis relative to control cells.
Assay [5] shares this target. Nature of the assay: Inhibition of RNA polymerase II in mouse B16-F1 migrating cells assessed as fold change in Phf20l1-RNA stability at 0.1 mM measured by […] analysis relative to control cells.
For assay [6] the target is unchanged. Description: Inhibition of RNA polymerase II in mouse B16-F1 migrating cells assessed as fold change in Calu-RNA stability at 0.1 mM measured by […] analysis relative to control cells.
The target is the same in assay [7]. Nature of the assay: Inhibition of RNA polymerase II in mouse B16-F1 migrating cells assessed as fold change in Chd1-RNA stability at 0.1 mM measured by ChIP-seq analysis relative to control cells.
Assay [8] has the same target. Nature of the assay: Inhibition of RNA polymerase II in mouse B16-F1 migrating cells assessed as fold change in Fkbp8-RNA stability at 0.1 mM measured by ChIP-seq analysis relative to control cells.
Assay [9] has the same target. Nature of the assay: Inhibition of RNA polymerase II in mouse B16-F1 migrating cells assessed as fold change in Grhpr-RNA stability at 0.1 mM measured by ChIP-seq analysis relative to control cells.
For assay [10] the target is unchanged. Nature of the assay: Inhibition of RNA polymerase II in mouse B16-F1 migrating cells assessed as fold change in Ndrg1-RNA stability at 0.1 mM measured by ChIP-seq analysis relative to control cells.
The target is the same in assay [11]. Description: Inhibition of RNA polymerase II in mouse B16-F1 migrating cells assessed as fold change in Zfp367-RNA stability at 0.1 mM measured by […] analysis relative to control cells.
Assay [12] shares this target. Description: Inhibition of RNA polymerase II in mouse B16-F1 migrating cells assessed as fold change in Galk1-RNA stability at 0.1 mM measured by ChIP-seq analysis relative to control cells.
Assay [13] has the same target. Description: Inhibition of RNA polymerase II in mouse B16-F1 migrating cells assessed as fold change in Ptbp2-RNA stability at 0.1 mM measured by […] analysis relative to control cells.
Assay [14] addresses Histone-lysine N-methyltransferase EZH2 (Mus musculus) (UniProt Q61188). Nature of the assay: Inhibition of EZH2 in mouse B16-F1 migrating cells assessed as fold change in H3K27me3-independent regulated Pwwp2b-mRNA expression at 3 uM measured by […] analysis relative to control cells. The procedure, abridged:
(§1)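 Confluent B16-F1 cells on fibronectin-coated plates were scratched at multiple sites, washed once with DMEM and left to migrate 3 h in growth medium (37 °C, 7% CO2); unscratched cells served as control. GSK343 (3 µM) was added 3 h before lysis. Poly A mRNA was sequenced (RNA-seq), with 5 replicates for untreated and 3 for treated cells. Differential expression was called by linear model with batch correction, at FDR <0.05 and fold change ≥1.3.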

The target is the same in assay [15]. Nature of the assay: Inhibition of EZH2 in mouse B16-F1 migrating cells assessed as fold change in H3K27me3-independent regulated Aldoc-mRNA expression at 3 uM measured by ChIP-seq analysis relative to control cells. In outline:
as §1

Assay [16] shares this target. Description: Inhibition of EZH2 in mouse B16-F1 migrating cells assessed as fold change in H3K27me3-dependent regulated Ddit4-mRNA expression at 3 uM measured by […] analysis relative to control cells. The procedure, abridged: as §1
For assay [17] the target is unchanged. Nature of the assay: Inhibition of EZH2 in mouse B16-F1 migrating cells assessed as fold change in H3K27me3-buffered regulated Hunk-mRNA expression at 3 uM measured by […] analysis relative to control cells. The procedure, abridged: (§2)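 Confluent B16-F1 cells on fibronectin-coated plates, cultured at 37 °C and 7% CO2, were scratched at multiple sites to induce migration. They were then held 3 h in growth medium containing 3 µM GSK343, with the inhibitor added 3 h before lysis. Unscratched cells served as controls. Poly A mRNA was analysed by RNA-seq (n=3 GSK343, n=5 controls). Linear models removed batch effects, and buffered genes were those altered only under GSK343 (FDR <0.05, fold change >1.3).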

Assay [18] shares this target. Description: Inhibition of EZH2 in mouse B16-F1 migrating cells assessed as fold change in H3K27me3-buffered regulated Tcf7l1-mRNA expression at 3 uM measured by […] analysis relative to control cells. The procedure, abridged:
as §1

Assay [19] shares this target. Description: Inhibition of EZH2 in mouse B16-F1 migrating cells assessed as fold change in H3K27me3-buffered regulated Ern1-mRNA expression at 3 uM measured by ChIP-seq analysis relative to control cells. In outline: as §2
For assay [20] the target is unchanged. Nature of the assay: Inhibition of EZH2 in mouse B16-F1 migrating cells assessed as fold change in H3K27me3-buffered regulated Fam184b-mRNA expression at 3 uM measured by […] analysis relative to control cells. The procedure, abridged:
as §2

Assay [21] shares this target. Description: Inhibition of EZH2 in mouse B16-F1 migrating cells assessed as fold change in H3K27me3-buffered regulated Tfcp2-mRNA expression at 3 uM measured by […] analysis relative to control cells. The procedure, abridged:
as §1

Assay [22] has the same target. Description: Inhibition of EZH2 in mouse B16-F1 migrating cells assessed as fold change in H3K27me3-independent regulated Bnip3-mRNA expression at 3 uM measured by […] analysis relative to control cells. In outline: as §1
For assay [23] the target is unchanged. Description: Inhibition of EZH2 in mouse B16-F1 migrating cells assessed as fold change in H3K27me3-dependent regulated Gm43909-mRNA expression at 3 uM measured by […] analysis relative to control cells. In outline: as §1
Assay [24] has the same target. Description: Inhibition of EZH2 in mouse B16-F1 migrating cells assessed as fold change in H3K27me3-buffered regulated Itpk1-mRNA expression at 3 uM measured by […] analysis relative to control cells. The procedure, abridged: as §2
For assay [25] the target is unchanged. Description: Inhibition of EZH2 in mouse B16-F1 migrating cells assessed as fold change in H3K27me3-buffered regulated 4930503L19Rik-mRNA expression at 3 uM measured by […] analysis relative to control cells. In outline:
as §2

The target is the same in assay [26]. Description: Inhibition of EZH2 in mouse B16-F1 migrating cells assessed as fold change in H3K27me3-buffered regulated Gulp1-mRNA expression at 3 uM measured by […] analysis relative to control cells. The procedure, abridged:
as §2

For 2 compounds, log2FC results are on record in ChEMBL document CHEMBL5674883, “The Heterochromatin Landscape in Migrating Cells and the Importance of H3K27me3 for Associated Transcriptome Alterations” (Cells, 2018).

Sequence of Histone-lysine N-methyltransferase EZH2 (Mus musculus) (Q61188 whole entry): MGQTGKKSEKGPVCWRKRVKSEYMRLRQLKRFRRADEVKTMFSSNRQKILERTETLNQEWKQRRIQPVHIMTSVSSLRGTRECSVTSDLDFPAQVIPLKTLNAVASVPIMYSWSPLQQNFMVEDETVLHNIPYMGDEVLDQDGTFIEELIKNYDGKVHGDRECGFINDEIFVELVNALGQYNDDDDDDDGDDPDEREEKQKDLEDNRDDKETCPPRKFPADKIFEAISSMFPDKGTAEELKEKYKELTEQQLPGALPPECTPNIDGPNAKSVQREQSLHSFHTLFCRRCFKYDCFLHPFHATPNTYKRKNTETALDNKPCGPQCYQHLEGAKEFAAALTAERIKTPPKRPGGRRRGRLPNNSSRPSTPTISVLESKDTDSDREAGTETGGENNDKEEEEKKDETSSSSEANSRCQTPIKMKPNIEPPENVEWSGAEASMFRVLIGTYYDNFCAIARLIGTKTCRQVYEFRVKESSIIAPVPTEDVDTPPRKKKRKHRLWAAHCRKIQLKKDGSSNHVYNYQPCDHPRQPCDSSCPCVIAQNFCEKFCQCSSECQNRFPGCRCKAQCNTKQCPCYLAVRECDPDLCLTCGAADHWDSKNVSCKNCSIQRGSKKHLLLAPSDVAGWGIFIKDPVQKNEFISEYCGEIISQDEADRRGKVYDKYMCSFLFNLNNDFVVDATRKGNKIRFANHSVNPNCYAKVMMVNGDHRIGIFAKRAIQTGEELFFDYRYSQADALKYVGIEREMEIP

As to `OC[C@H]1O[C@@H](n2cnc3cc(Cl)c(Cl)cc32)[C@H](O)[C@@H]1O`, the log2FC in assay [1] was 0.53; in [2] it was -0.83; in assay [3] it was 0.39; in [4] it was -0.71; in [5], -0.65; in [6], -0.47. Further, the log2FC is -0.56 in assay [7]; 0.41 in assay [8]; 1.02 in [9]; 0.7 in assay [10]; -0.87 in assay [11]; 0.67 in assay [12]. The log2FC in assay [13] is -0.56.
For `CCCc1cc(C)[nH]c(=O)c1CNC(=O)c1cc(-c2ccnc(N3CCN(C)CC3)c2)cc2c1cnn2C(C)C`, the log2FC is 0.46 in [14]; 0.69 in assay [15]; -0.53 in assay [16]; -0.5 in assay [17]; -0.48 in assay [18]; 0.72 in [19]. The log2FC is -0.72 in assay [20]; -0.38 in [21]; 0.68 in [22]; -0.39 in assay [23]; 0.51 in assay [24]; -0.64 in assay [25]. In assay [26], the log2FC was -0.44.
